Measurements from ChEMBL document CHEMBL4732088, “Identification and optimization of piperlongumine analogues as potential antioxidant and anti-inflammatory agents via activation of Nrf2” (Eur J Med Chem, 2021).
Activity calls are given as the source filed them. No cut-off for these calls is given here.

Assays:
[1] = system: PC-12; test: Neuroprotective activity against 6-OHDA-induced cell damage in rat PC12 cells assessed as cell viability at 20 uM after 24 hrs by MTT assay (reference value: 45.23 +/- 4.37 %); format: functional; conditions: read-out: Activity
[2] = system: PC-12; test: Protection against 6-OHDA-induced apoptosis in rat PC12 cells assessed as necrotic cells at 5 uM incubated for 24 hrs by annexin V FITC/propidium iodide staining based flow cytometry (reference value: 1.1 %); format: functional
[3] = system: PC-12; test: Cytoprotective activity against H2O2-induced neurotoxicity in rat PC12 cells assessed as reduction in LDH release at 5 to 20 uM preincubated for 24 hrs followed by H2O2 treatment by LDH assay; format: functional, cell-based; conditions: dose 5-20 µM
How it was run: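 PC12 cells pretreated with compound (5, 10, 20 μM) for 24 h, then H₂O₂ or 6-OHDA; membrane damage read as LDH leakage; mean ± SD of three independent experiments.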

[4] = Antioxidant activity assessed as DPPH radical scavenging activity; format: functional
[5] = system: PC-12; test: Protection against H2O2-induced apoptosis in rat PC12 cells assessed as necrotic cells at 5 uM incubated for 24 hrs by annexin V FITC/propidium iodide staining based flow cytometry (reference value: 0.6 %); format: functional
[6] = system: BV-2; test: Antiinflammatory activity in mouse BV2 cells transfected with control siRNA assessed as reduction in LPS-induced NO production at 20 uM pretreated with compound followed by LPS stimulation for 18 hrs
[7] = target: T1, Nuclear factor erythroid 2-related factor 2 (Rattus norvegicus) (UniProt O54968); test: Activation of Nrf2 in rat PC12 cells assessed as increase in GCLC protein level after 24 hrs by Western blot analysis; format: cell-based; conditions: PC-12, filed as activator, dose 5-20 µM
T1 sequence (whole entry): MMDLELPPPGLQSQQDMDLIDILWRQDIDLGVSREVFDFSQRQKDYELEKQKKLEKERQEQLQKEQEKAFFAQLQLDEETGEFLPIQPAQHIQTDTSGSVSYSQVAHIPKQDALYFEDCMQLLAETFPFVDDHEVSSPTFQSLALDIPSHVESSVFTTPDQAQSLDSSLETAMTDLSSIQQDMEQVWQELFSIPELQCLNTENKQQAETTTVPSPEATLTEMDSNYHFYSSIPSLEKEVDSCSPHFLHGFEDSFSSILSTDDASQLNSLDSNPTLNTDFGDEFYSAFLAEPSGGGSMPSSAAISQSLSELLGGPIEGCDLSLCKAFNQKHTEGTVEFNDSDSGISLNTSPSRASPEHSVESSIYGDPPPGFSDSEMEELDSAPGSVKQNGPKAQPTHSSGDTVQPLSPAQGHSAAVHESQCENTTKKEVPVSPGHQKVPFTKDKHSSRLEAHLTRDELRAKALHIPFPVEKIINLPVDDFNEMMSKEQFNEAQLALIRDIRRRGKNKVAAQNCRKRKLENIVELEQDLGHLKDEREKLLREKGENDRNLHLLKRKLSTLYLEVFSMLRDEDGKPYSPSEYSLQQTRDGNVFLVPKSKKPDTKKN
How it was run: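 PC12 cells treated with compound for 24 h at rising concentrations; NQO1, HO-1, TrxR1, GCLM, GCLC protein detected by Western blot.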

[8] = system: BV-2; test: Antiinflammatory activity in mouse BV2 cells transfected with Nrf2 siRNA assessed as inhibition of LPS-induced IL-6 production at 20 uM pretreated with compound followed by LPS stimulation for 18 hrs
[9] = system: PC-12; test: (§1) Prevention of H2O2-induced calcium overload in rat PC12 cells assessed as reduction in intracellular free calcium by measuring mean fluorescence intensity at 5 uM pretreated with compound followed by H2O2 addition measured after 24 hrs by Fluo-3AM based fluorescence assay (reference value: 17791.36%); format: functional
[10] = system: PC-12; test: as §1, with “10” for “5”; format: functional
[11] = target: T1, Nuclear factor erythroid 2-related factor 2 (Rattus norvegicus); test: Activation of Nrf2 in rat PC12 cells assessed as increase in GCLM protein level at 20 uM after 12 hrs by Western blot analysis; format: cell-based; conditions: PC-12, filed as activator
[12] = system: PC-12; test: Protection against 6-OHDA-induced apoptosis in rat PC12 cells assessed as late apoptotic cells at 5 uM incubated for 24 hrs by annexin V FITC/propidium iodide staining based flow cytometry (reference value: 7.6 %); format: functional
[13] = target: T1, Nuclear factor erythroid 2-related factor 2 (Rattus norvegicus); test: Induction of Nrf2 translocation from cytoplasm to nucleus in rat PC12 cells at 20 uM after 6 hrs by Western blot analysis; format: cell-based; conditions: PC-12, filed as activator
How it was run: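 PC12 cells given compound; nuclear and cytoplasmic fractions probed for Nrf2 by Western blot across a time course up to and beyond 6 h.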

[14] = system: PC-12; test: Protection against H2O2-induced apoptosis in rat PC12 cells assessed as viable cells at 20 uM incubated for 24 hrs by annexin V FITC/propidium iodide staining based flow cytometry (reference value: 79.3 %); format: functional; conditions: read-out: Activity
[15] = system: PC-12; test: Protection against H2O2-induced mitochondrial dysfunction in rat PC12 cells assessed as change in mitochondrial membrane potential loss at 20 uM pretreated with compound followed by H2O2 addition by JC-1 staining based flow cytometry (reference value: 21.3 %); format: functional
How it was run: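 Mitochondrial membrane potential in PC12 cells pretreated with compound (5, 10, 20 μM), then exposed to H₂O₂ (200 μM) or 6-OHDA (150 μM). JC-1 staining, red-to-green fluorescence shift read by flow cytometry. Mean ± SD, n = 3.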

[16] = target: T2, Nuclear factor erythroid 2-related factor 2 (Mus musculus) (UniProt Q60795); test: Activation of Nrf2 in mouse BV2 cells assessed as upregulation of GCLC protein expression after 24 hrs by Western blot analysis; format: cell-based; conditions: BV-2, filed as activator, dose 5-20 µM
T2 sequence (whole entry): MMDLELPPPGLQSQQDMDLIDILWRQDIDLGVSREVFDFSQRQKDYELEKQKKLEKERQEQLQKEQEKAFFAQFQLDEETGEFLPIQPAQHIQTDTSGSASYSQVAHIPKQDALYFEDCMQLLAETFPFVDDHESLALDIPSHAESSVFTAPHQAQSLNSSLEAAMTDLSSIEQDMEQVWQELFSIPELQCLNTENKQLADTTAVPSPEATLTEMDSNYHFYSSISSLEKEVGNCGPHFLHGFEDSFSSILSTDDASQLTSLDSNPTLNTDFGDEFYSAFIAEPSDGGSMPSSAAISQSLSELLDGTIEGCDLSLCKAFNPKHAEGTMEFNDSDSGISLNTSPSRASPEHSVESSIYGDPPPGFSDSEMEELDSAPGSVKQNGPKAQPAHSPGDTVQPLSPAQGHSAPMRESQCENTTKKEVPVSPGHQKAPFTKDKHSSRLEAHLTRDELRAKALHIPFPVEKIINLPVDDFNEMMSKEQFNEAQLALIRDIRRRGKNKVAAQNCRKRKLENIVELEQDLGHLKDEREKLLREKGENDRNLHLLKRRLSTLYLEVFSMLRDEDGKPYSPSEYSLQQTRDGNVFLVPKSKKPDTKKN
How it was run: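 BV2 microglia exposed to compound for 24 h over a concentration series; Nrf2, NQO1, HO-1, TrxR1, GCLM and GCLC protein levels read by Western blot.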

Compound: CCN(C)C(=O)N1CCN(C(=O)/C=C/c2ccc(F)cc2)C1=O
- viability at 20 µM [1]: 75.4%
- Activity [2]: 1%
- Activity [3]: Active
- Activity [4]: inactive
- Activity [5]: 0.9%
- Activity [6]: Active
- Activity [7]: Dose-dependent effect
- Activity [8]: inactive
- Flu intensity [9]: 8721.73
- Flu intensity [10]: 7793.41
- Activity [11]: Active
- Activity [12]: 6.4%
- Activity [13]: Active
- viability at 20 µM [14]: 93.7%
- Activity [15]: 7.2%
- Activity [16]: Dose-dependent effect
